According to ChEMBL document CHEMBL3272008, “Synthesis and biological actions of 2-substituted quinolizidines” (J Med Chem, 1976):

Legend:
[1] = Acute toxicity in ip dosed Swiss-Webster mouse administered as single dose after 7 days; type: organism-based; conditions: in vivo
Outline: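 Mice given a single ip dose at each of four dose levels; lethality followed over 7 days; LD50 with 95% confidence limits estimated by the method of Weil. Compounds dissolved in minimal 1.5 M NaH2PO4, diluted with water; haloperidol in minimal 50% (w/v) tartaric acid-water.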

Mus musculus [2] = assay: Depression of forced motor activity in Swiss-Webster mouse at 50 mg/kg, ip after 30 mins by rotarod test relative to control; type: functional; conditions: route intraperitoneal
Outline: (§1)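 Mice were dosed ip with vehicle or compound dissolved in a minimum of 1.5 M NaH2PO4 and diluted with water. On the rotarod, speed was 4 rpm for 30 sec, then 6 rpm for 30 sec, then increased every 30 sec up to a maximum of 50 rpm until the fall. Each mouse had four trials, two per day on two consecutive days, spaced 4–6 hr apart. The fourth trial was run 30 min after dosing. The read-out was trial time (sec) as % of control, with significance by Student's t test (p < 0.05).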

Mus musculus [3] = assay: Depression of forced motor activity in Swiss-Webster mouse at 25 mg/kg, ip after 30 mins by rotarod test relative to control; type: functional; conditions: route intraperitoneal; outline: as §1
Mus musculus [4] = assay: Depression of forced motor activity in Swiss-Webster mouse at 12.5 mg/kg, ip after 30 mins by rotarod test relative to control; type: functional; conditions: route intraperitoneal; outline: as §1
Mus musculus [5] = assay: Depression of spontaneous motor activity in Swiss-Webster mouse at 50 mg/kg, ip by photocell cage test relative to control; type: functional; conditions: route intraperitoneal
Outline: (§2)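 Compound was dissolved in minimal 1.5 M NaH2PO4, diluted with water and given ip. Two mice given the same dose went into each of three photocell actophotometer cages 10 min after the rotarod test started. Counts were taken over 15 min, starting 5 min after placement. A factorial design across cages cancelled differences between units. Results were given as % of control, with significance by Student's t test (p < 0.05).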

Mus musculus [6] = assay: Depression of spontaneous motor activity in Swiss-Webster mouse at 25 mg/kg, ip by photocell cage test relative to control; type: functional; conditions: route intraperitoneal; outline: as §2
Mus musculus [7] = assay: Depression of spontaneous motor activity in Swiss-Webster mouse at 12.5 mg/kg, ip by photocell cage test relative to control; type: functional; conditions: route intraperitoneal; outline: as §2
Mus musculus [8] = assay: Depression of forced motor activity in Swiss-Webster mouse at 30 mg/kg, ip after 30 mins by rotarod test relative to control; type: functional; conditions: route intraperitoneal
Outline: (§3)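 Rotarod in mice: rod at 4 rpm for 30 sec, 6 rpm next 30 sec, then stepped up every 30 sec (max 50 rpm) until fall. Six mice at a time, four trials (two per day, 4–6 hr apart, two consecutive days); vehicle or compound ip 30 min before fourth trial. Time on rod as % of control; Student's t test, p < 0.05.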

Mus musculus [9] = assay: Depression of forced motor activity in Swiss-Webster mouse at 15 mg/kg, ip after 30 mins by rotarod test relative to control; type: functional; conditions: route intraperitoneal; outline: as §3
Mus musculus [10] = assay: Depression of forced motor activity in Swiss-Webster mouse at 60 mg/kg, ip after 30 mins by rotarod test relative to control; type: functional; conditions: route intraperitoneal; outline: as §3
Mus musculus [11] = assay: Depression of spontaneous motor activity in Swiss-Webster mouse at 30 mg/kg, ip by photocell cage test relative to control; type: functional; conditions: route intraperitoneal
Outline: (§4)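 Spontaneous activity in three photocell cages: two mice given the same ip dose placed per cage 10 min after rotarod start; 15-min count begun 5 min after placement. Each dose run in factorial design across all three cages to offset unit sensitivity. Counts expressed as % of control; Student's t test, p < 0.05.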

Mus musculus [12] = assay: Depression of spontaneous motor activity in Swiss-Webster mouse at 15 mg/kg, ip by photocell cage test relative to control; type: functional; conditions: route intraperitoneal; outline: as §4
Mus musculus [13] = assay: Depression of spontaneous motor activity in Swiss-Webster mouse at 60 mg/kg, ip by photocell cage test relative to control; type: functional; conditions: route intraperitoneal; outline: as §4
Mus musculus [14] = assay: Depression of forced motor activity in Swiss-Webster mouse at 100 mg/kg, ip after 30 mins by rotarod test relative to control; type: functional; conditions: route intraperitoneal; outline: as §3
Mus musculus [15] = assay: Depression of spontaneous motor activity in Swiss-Webster mouse at 100 mg/kg, ip by photocell cage test relative to control; type: functional; conditions: route intraperitoneal; outline: as §4

Row | SMILES | LD50 at 168 h [1] | Activity (Mus musculus [2]) | Activity (Mus musculus [3]) | Activity (Mus musculus [4]) | Activity (Mus musculus [5]) | Activity (Mus musculus [6]) | Activity (Mus musculus [7]) | Activity (Mus musculus [8]) | Activity (Mus musculus [9]) | Activity (Mus musculus [10]) | Activity (Mus musculus [11]) | Activity (Mus musculus [12]) | Activity (Mus musculus [13]) | Activity (Mus musculus [14]) | Activity (Mus musculus [15])
1 | O[C@@]1(c2ccc(C(F)(F)F)cc2)CCN2CCCCC2C1 (single isomer, unassigned) | 130 mg/kg | 83.5% | 92.3% | 99.3% | 45.2% | 82.7% | 49.7% | – | – | – | – | – | – | – | –
2 | O[C@@]1(c2cccc(Cl)c2)CCN2CCCCC2C1 (single isomer, unassigned) | 180 mg/kg | – | – | – | – | – | – | 105% | 96.5% | 51.4% | 154.9% | 166.7% | 44.3% | – | –
3 | O[C@@]1(c2cccc(C(F)(F)F)c2)CCN2CCCCC2C1 (single isomer, unassigned) | 262 mg/kg | 100.5% | 97.9% | – | 111% | 119% | – | – | – | – | – | – | – | 29.6% | 5.5%
